# Data from ChEMBL document CHEMBL1649119, “Daptomycin pharmacokinetics in adult oncology patients with neutropenic fever” (Antimicrob Agents Chemother, 2009).
# Legend:
# Type in all cases: ADME, organism-based
# [1] = Half life in healthy human at 8 mg/kg, iv administered as 30 mins infusion every 24 hrs measured on day 1; set-up: dose 8 mg/kg, route intravenous; details: in vivo
# [2] = Clearance in moderately obese adult human at 4 mg/kg, iv administered as single dose 30 mins infusion; set-up: dose 4 mg/kg, route intravenous; details: in vivo
# [3] = AUC (0 to infinity) in old healthy human at 4 mg/kg, iv administered as single dose 30 mins infusion; set-up: dose 4 mg/kg, route intravenous, time infinity; details: plasma
# [4] = AUC (0 to infinity) in nonobese human at 4 mg/kg, iv administered as single dose 30 mins infusion; set-up: time infinity, dose 4 mg/kg, route intravenous; details: plasma
# [5] = Mean residence time in adult human subjects at 6 mg/kg, iv administered as single dose 30 mins infusion; set-up: dose 6 mg/kg, route intravenous; details: in vivo
# [6] = Apparent volume of distribution in old healthy human at 4 mg/kg, iv administered as single dose 30 mins infusion; set-up: dose 4 mg/kg, route intravenous; details: in vivo
# [7] = Clearance in healthy human subjects at 6 mg/kg, iv administered as 30 mins infusion every 24 hrs measured on day 4; set-up: dose 6 mg/kg, route intravenous; details: in vivo
# [8] = Apparent volume of distribution during terminal phase in healthy human subjects at 10 mg/kg, iv administered as 30 mins infusion every 24 hrs measured on day 1; set-up: dose 10 mg/kg, route intravenous; details: in vivo
# [9] = AUC (0 to infinity) in healthy adult human at 6 mg/kg, iv administered as single dose 30 mins infusion; set-up: dose 6 mg/kg, route intravenous, time infinity; details: plasma
# [10] = Half life in healthy human at 6 mg/kg, iv administered as 30 mins infusion every 24 hrs measured on day 1; set-up: dose 6 mg/kg, route intravenous; details: in vivo
# [11] = Plasma concentration in cancer patient with neutropenic fever at 6 mg/kg, iv administered as 30 mins infusion every 24 hrs measured after 24 hrs; set-up: dose 6 mg/kg, route intravenous; details: human
# Method in brief: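 29 adult oncology patients with neutropenic fever received 6 mg/kg (total body weight) daptomycin as a 30-min IV infusion every 24 h. Plasma was sampled predose, at end of infusion, and 0.5, 1, 2, 4, 8, 12 and 24 h after infusion start. Total drug was measured by validated HPLC (linear 1–100 μg/ml, detection limit 1 μg/ml). Tmax was the observed value, analysed noncompartmentally.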
# [12] = Mean residence time in young healthy human at 4 mg/kg, iv administered as single dose 30 mins infusion; set-up: dose 4 mg/kg, route intravenous; details: in vivo
# [13] = Volume of distribution at steady state in cancer patient with neutropenic fever at 6 mg/kg, iv administered as 30 mins infusion every 24 hrs; set-up: dose 6 mg/kg, route intravenous; details: human, in vivo, read-out: Vdss
# [14] = Volume of distribution at steady state in moderately obese adult human at 4 mg/kg, iv administered as single dose 30 mins infusion; set-up: dose 4 mg/kg, route intravenous; details: in vivo, read-out: Vdss
# [15] = Clearance in healthy human subjects at 10 mg/kg, iv administered as 30 mins infusion every 24 hrs measured on day 14; set-up: dose 10 mg/kg, route intravenous; details: in vivo
# [16] = Half life in healthy human subjects at 10 mg/kg, iv administered as 30 mins infusion every 24 hrs measured on day 4; set-up: dose 10 mg/kg, route intravenous; details: in vivo
# [17] = Clearance in healthy human subjects at 8 mg/kg, iv administered as 30 mins infusion every 24 hrs measured on day 1; set-up: dose 8 mg/kg, route intravenous; details: in vivo
# [18] = Unbound fraction in healthy human plasma at 8 mg/kg, iv administered as 30 mins infusion every 24 hrs measured on day 14; set-up: dose 8 mg/kg, route intravenous
# [19] = AUC (0 to infinity) in morbidly obese adult human at 4 mg/kg, iv administered as single dose 30 mins infusion; set-up: time infinity, dose 4 mg/kg, route intravenous; details: plasma
# [20] = Apparent volume of distribution during terminal phase in healthy human at 8 mg/kg, iv administered as 30 mins infusion every 24 hrs measured on day 1; set-up: dose 8 mg/kg, route intravenous; details: in vivo
# [21] = Cmax in adult human with hepatic impairment at 6 mg/kg, iv administered as single dose 30 mins infusion; set-up: dose 6 mg/kg, route intravenous; details: in vivo
# [22] = Unbound fraction in healthy human plasma at 6 mg/kg, iv administered as 30 mins infusion every 24 hrs measured on day 7; set-up: dose 6 mg/kg, route intravenous
# [23] = Clearance in nonobese human at 4 mg/kg, iv administered as single dose 30 mins infusion; set-up: dose 4 mg/kg, route intravenous; details: in vivo
# [24] = Clearance in healthy human at 6 mg/kg, iv administered as 30 mins infusion every 24 hrs measured on day 7; set-up: dose 6 mg/kg, route intravenous; details: in vivo
# [25] = Cmax in morbidly obese adult human at 4 mg/kg, iv administered as single dose 30 mins infusion; set-up: dose 4 mg/kg, route intravenous; details: in vivo
# Homo sapiens [26] = experiment: Cmax in healthy human subjects at 6 mg/kg, iv administered as 30 mins infusion every 24 hrs measured on day 4; set-up: dose 6 mg/kg, route intravenous; details: in vivo
# Homo sapiens [27] = experiment: Unbound clearance in healthy human at 6 mg/kg, iv administered as 30 mins infusion every 24 hrs measured on day 7; set-up: dose 6 mg/kg, route intravenous; details: in vivo
# [28] = AUC (0 to infinity) in healthy human subjects at 10 mg/kg, iv administered as 30 mins infusion every 24 hrs measured on day 4; set-up: time infinity, dose 10 mg/kg, route intravenous; details: plasma
# [29] = Apparent volume of distribution during terminal phase in healthy human subjects at 8 mg/kg, iv administered as 30 mins infusion every 24 hrs measured on day 4; set-up: dose 8 mg/kg, route intravenous; details: in vivo
# [30] = Clearance in cancer patient with neutropenic fever at 6 mg/kg, iv administered as 30 mins infusion every 24 hrs; set-up: dose 6 mg/kg, route intravenous; details: human, in vivo
# Method in brief: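 29 adult oncology patients with neutropenic fever received 6 mg/kg (total body weight) as a 30-min IV infusion every 24 h. Plasma was sampled predose, at the end of infusion, and at 0.5, 1, 2, 4, 8, 12 and 24 h. Total drug was measured by validated HPLC (linear 1–100 μg/ml). Noncompartmental clearance = dose/AUC0-∞, with AUC from trapezoids plus last concentration/λz. Mean ± SD.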
# Homo sapiens [31] = experiment: Unbound clearance in healthy human at 4 mg/kg, iv administered as 30 mins infusion every 24 hrs measured on day 7; set-up: dose 4 mg/kg, route intravenous; details: in vivo
# [32] = Unbound fraction in healthy human plasma at 4 mg/kg, iv administered as 30 mins infusion every 24 hrs measured on day 1; set-up: dose 4 mg/kg, route intravenous
# [33] = Half life in healthy human subjects at 6 mg/kg, iv administered as 30 mins infusion every 24 hrs measured on day 1; set-up: dose 6 mg/kg, route intravenous; details: in vivo
# Homo sapiens [34] = experiment: Unbound clearance in healthy human at 8 mg/kg, iv administered as 30 mins infusion every 24 hrs measured on day 14; set-up: dose 8 mg/kg, route intravenous; details: in vivo
# Homo sapiens [35] = experiment: Half life in cancer patient with neutropenic fever at 6 mg/kg, iv administered as 30 mins infusion every 24 hrs; set-up: dose 6 mg/kg, route intravenous; details: in vivo
# Method in brief: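 Patients with neutropenic fever; 6 mg/kg by total body weight, 30-min IV infusion q24h. Plasma drawn predose, end of infusion, and 0.5, 1, 2, 4, 8, 12, 24 h after infusion start; total drug by validated HPLC (linear 1–100 μg/ml). Noncompartmental analysis; λz from terminal-phase regression, t1/2 = 0.693/λz.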
# [36] = Cmax in healthy human subjects at 10 mg/kg, iv administered as 30 mins infusion every 24 hrs measured on day 1; set-up: dose 10 mg/kg, route intravenous; details: in vivo
# [37] = Apparent volume of distribution during terminal phase in healthy human at 8 mg/kg, iv administered as 30 mins infusion every 24 hrs measured on day 7; set-up: dose 8 mg/kg, route intravenous; details: in vivo
# [38] = Apparent volume of distribution during terminal phase in healthy human subjects at 6 mg/kg, iv administered as 30 mins infusion every 24 hrs measured on day 4; set-up: dose 6 mg/kg, route intravenous; details: in vivo
# [39] = Cmax in healthy human at 4 mg/kg, iv administered as 30 mins infusion every 24 hrs measured on day 7; set-up: dose 4 mg/kg, route intravenous; details: in vivo
# [40] = Apparent volume of distribution in young healthy human at 4 mg/kg, iv administered as single dose 30 mins infusion; set-up: dose 4 mg/kg, route intravenous; details: in vivo
structure (smiles),measurement,setting,value
CCCCCCCCCC(=O)N[C@@H](Cc1c[nH]c2ccccc12)C(=O)N[C@H](CC(N)=O)C(=O)N[C@@H](CC(=O)O)C(=O)N[C@@H]1C(=O)NCC(=O)N[C@@H](CCCN)C(=O)N[C@@H](CC(=O)O)C(=O)N[C@H](C)C(=O)N[C@@H](CC(=O)O)C(=O)NCC(=O)N[C@H](CO)C(=O)N[C@@H]([C@H](C)CC(=O)O)C(=O)N[C@@H](CC(=O)c2ccccc2N)C(=O)O[C@@H]1C,half-life,[1],9.6 h
same,clearance,[2],0.271 mL/min/kg
same,AUC(0-inf),[3],474 µg·h/mL
same,AUC(0-inf),[4],419 µg·h/mL
same,MRT,[5],12.4 h
same,Vd,[6],0.17 L/kg
same,clearance,[7],0.152 mL/min/kg
same,Vd,[8],0.117 L/kg
same,AUC(0-inf),[9],598 µg·h/mL
same,half-life,[10],7.8 h
same,concentration at 24 h,[11],5.67 µg/mL
same,MRT,[12],9.05 h
same,Vd,[13],0.18 L/kg
same,Vd,[14],0.15 L/kg
same,clearance,[15],0.125 mL/min/kg
same,half-life,[16],7.9 h
same,clearance,[17],0.168 mL/min/kg
same,fraction unbound at 14 day,[18],0.09
same,AUC(0-inf),[19],548 µg·h/mL
same,Vd,[20],0.099 L/kg
same,Cmax,[21],114 µg/mL
same,fraction unbound at 7 day,[22],0.08
same,clearance,[23],0.17 mL/min/kg
same,clearance,[24],0.135 mL/min/kg
same,Cmax,[25],67 µg/mL
same,Cmax,Homo sapiens [26],93.9 µg/mL
same,CL,Homo sapiens [27],0.997 mL/min/kg
same,AUC(0-inf),[28],1040 µg·h/mL
same,Vd,[29],0.101 L/kg
same,clearance,[30],0.259 mL/min/kg
same,CL,Homo sapiens [31],1.05 mL/min/kg
same,fraction unbound at 1 day,[32],0.08
same,half-life,[33],7.5 h
same,CL,Homo sapiens [34],0.745 mL/min/kg
same,t1/2,Homo sapiens [35],8.75 h
same,Cmax,[36],130 µg/mL
same,Vd,[37],0.092 L/kg
same,Vd,[38],0.101 L/kg
same,Cmax,[39],57.8 µg/mL
same,Vd,[40],0.15 L/kg
